Reference: ChEMBL document CHEMBL4334465, “SAR Studies on Aromatic Acylhydrazone-Based Inhibitors of Fungal Sphingolipid Synthesis as Next-Generation Antifungal Agents” (J Med Chem, 2019)
≈ marks a conversion by molar mass, not a printed value.

Key:
[1] = Selectivity index, ratio of LD50 for human A549 cells to MIC80 for Cryptococcus neoformans H99; type: toxicity; settings: read-out: Selectivity Index
How it was run: (§1)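 SI = LD₅₀/MIC₈₀. Cytotoxicity: A549 or HepG2 cells (DMEM, 10% FBS, passage 7, 10⁵ cells/well) adhered 14 h, then exposed to 0.03–128 μg/mL for 24 or 48 h at 37°C, 5% CO₂; MTT 4 h, formazan dissolved in DMSO, read at 570 nm. MIC₈₀ against C. neoformans from broth microdilution in HEPES-buffered YNB, pH 7.0.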

[2] = system: A549; assay: Cytotoxicity against human A549 cells after 24 to 48 hrs by MTT assay; type: functional; settings: read-out: LD50 (the source's name)
How it was run: (§2)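 A549 and HepG2 kept in DMEM with 10% FBS and 1% pen-strep. At passage 7, seeded at 10⁵ cells/well and allowed to adhere 14 h. Compound added at 0.03–128 μg/mL, untreated wells as controls. Incubation 37°C, 5% CO₂ for 24 or 48 h. MTT (5 mg/mL in PBS) added for 4 h, formazan dissolved in DMSO, OD570.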

[3] = system: Cryptococcus neoformans; assay: Antifungal activity against Cryptococcus neoformans H99 measured after 24 to 72 hrs; type: functional; settings: var grubii H99
How it was run: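 Modified CLSI broth microdilution with inoculum per M27A3. Compounds were serially diluted 32 to 0.03 μg/mL. Media: C. neoformans in HEPES-buffered YNB without amino acids (pH 7.0, 2% glucose); Candida strains in YNB without ammonium sulfate or amino acids plus 1% asparagine (pH 7.0, 2% glucose); A. fumigatus in RPMI (pH 7.0, 2% glucose).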

[4] = system: Cryptococcus neoformans; assay: Fungicidal activity against Cryptococcus neoformans H99 measured after 24 hrs by time-kill assay; type: functional, var grubii H99
How it was run: (§3)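 Overnight C. neoformans washed in PBS and resuspended in HEPES-buffered YNB, pH 7.4. 2 × 10⁴ cells exposed to a range of drug concentrations in 10 mL with 0.5% DMSO final, at 37°C, 5% CO₂, shaking at 200 rpm. Aliquots sampled over 96 h, diluted and plated on YPD; CFU counted after 48 h at 30°C.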

[5] = system: HepG2; assay: Cytotoxicity against human HepG2 cells after 24 to 48 hrs by MTT assay; type: functional; settings: read-out: LD50 (the source's name); how it was run: as §2
[6] = Selectivity index, ratio of LD50 for human HepG2 cells to MIC80 for Cryptococcus neoformans H99; type: toxicity; settings: read-out: Selectivity Index; how it was run: as §1
[7] = system: Cryptococcus neoformans; assay: Fungicidal activity against Cryptococcus neoformans H99 measured after 48 hrs by time-kill assay; type: functional, var grubii H99; how it was run: as §3

Row | SMILES | selectivity ratio [1] | CC50 [2] [µg/mL] | MIC80 [3] [µg/mL] | MFC100 [4] [µg/mL] | CC50 [5] [µg/mL] | selectivity ratio [6] | MFC100 [7] [µg/mL]
1 | Cc1ccc(O)c(/C=N/NC(=O)c2cc(Br)cc(Br)c2O)c1 | 16 | 4 (≈ 9.34 µM) | 0.25 (≈ 0.584 µM) | 0.25 (≈ 0.584 µM) | 8 (≈ 18.7 µM) | 32 | 
2 | O=C(N/N=C/c1ccc(Br)cc1O)c1cccc(C(F)(F)F)c1 | 128 | 64 (≈ 165 µM) | 0.5 (≈ 1.29 µM) |  | 16 (≈ 41.3 µM) | 32 | 2 (≈ 5.17 µM)
3 | C/C(=N\NC(=O)c1cc(Br)ccc1Br)c1cc(Br)ccc1O |  |  | > 16 |  |  |  | 
4 | O=C(N/N=C/c1cc(F)ccc1O)c1cc(Br)ccc1Br |  |  | > 16 |  |  |  | 
5 | O=C(N/N=C/c1ccc(Br)cc1O)c1ccc(OC(F)F)cc1 | 267 | 32 (≈ 83.1 µM) | 0.12 (≈ 0.312 µM) | 1 (≈ 2.6 µM) | 32 (≈ 83.1 µM) | 267 | 
6 | O=C(N/N=C/c1ccc(Br)cc1O)c1cc(Br)cc(Br)c1 | 4 | 4 (≈ 8.39 µM) | 1 (≈ 2.1 µM) |  | 16 (≈ 33.5 µM) | 16 | 1 (≈ 2.1 µM)
7 | O=C(N/N=C/c1cc(Br)cc(Br)c1O)c1ccc(CF)cc1 | 32 | 16 (≈ 37.2 µM) | 0.5 (≈ 1.16 µM) | 0.5 (≈ 1.16 µM) | 16 (≈ 37.2 µM) | 32 | 
8 | O=C(N/N=C/c1ccc(Br)cc1O)c1cccc(F)c1F | 32 | 16 (≈ 45.1 µM) | 0.5 (≈ 1.41 µM) |  | 16 (≈ 45.1 µM) | 32 | 0.25 (≈ 0.704 µM)
9 | Cc1ccc(O)c(/C=N/NC(=O)c2cccc(Br)c2Br)c1 |  |  | > 16 |  |  |  | 
10 | Cc1ccc(O)c(/C=N/NC(=O)c2cc(Br)ccc2Br)c1 | 32 | 32 (≈ 77.7 µM) | 1 (≈ 2.43 µM) |  | 32 (≈ 77.7 µM) | 32 | 0.5 (≈ 1.21 µM)
11 | O=C(N/N=C/c1cc(Cl)ccc1O)c1cc(Br)ccc1Br | 236 | 59 (≈ 136 µM) | 0.25 (≈ 0.578 µM) | 0.25 (≈ 0.578 µM) | 32 (≈ 74 µM) | 128 | 
12 | O=C(N/N=C/c1cc(Br)ccc1O)c1cc(Br)ccc1Br | 64 | 16 (≈ 33.5 µM) | 0.25 (≈ 0.524 µM) |  | 32 (≈ 67.1 µM) | 128 | 1 (≈ 2.1 µM)
13 | Cc1ccccc1C(=O)N/N=C/c1cc(C(F)(F)F)ccc1O |  |  | 8 (≈ 24.8 µM) |  |  |  | 
14 | O=C(N/N=C/c1cc(Cl)cc(Cl)c1O)c1cc(Br)cc(Br)c1 | 128 | 64 (≈ 137 µM) | 0.5 (≈ 1.07 µM) | 0.5 (≈ 1.07 µM) | 64 (≈ 137 µM) | 128 | 
15 | Cc1ccccc1-c1nnc(-c2cc(Br)ccc2O)o1 |  |  | > 16 |  |  |  | 
16 | O=C(N/N=C/c1cc(Br)cc(Br)c1O)c1cccc(C(F)(F)F)c1 |  |  | 2 (≈ 4.29 µM) |  |  |  | 
17 | Cc1ccc(O)c(/C=N/NC(=O)c2ccc(Br)cc2Br)c1 | 32 | 32 (≈ 77.7 µM) | 1 (≈ 2.43 µM) | 2 (≈ 4.85 µM) | 16 (≈ 38.8 µM) | 16 | 
18 | O=C(N/N=C/c1cc(OC(F)(F)F)ccc1O)c1ccc(Br)cc1Br | 128 | 32 (≈ 66.4 µM) | 0.25 (≈ 0.519 µM) | 2 (≈ 4.15 µM) | 64 (≈ 133 µM) | 256 | 
19 | O=C(N/N=C/c1cc(Cl)cc(Cl)c1O)c1cc(Br)ccc1Br | 64 | 32 (≈ 68.5 µM) | 0.5 (≈ 1.07 µM) | 0.25 (≈ 0.535 µM) | 32 (≈ 68.5 µM) | 64 | 
20 | C/C(=N\NC(=O)c1cc(Br)ccc1Br)c1cc(Br)cc(Br)c1O |  |  | > 16 |  |  |  | 
21 | N#Cc1ccc(O)c(/C=N/NC(=O)c2ccc(Br)cc2Br)c1 |  |  | 8 (≈ 18.9 µM) |  |  |  | 
22 | O=C(N/N=C/c1cc(Br)ccc1O)c1cccc(C(=O)N/N=C/c2cc(Br)ccc2O)c1 |  |  | > 16 |  |  |  | 
23 | O=C(N/N=C/c1cc(Br)cc(Br)c1O)c1cccc(OC(F)(F)F)c1 |  |  | 4 (≈ 8.3 µM) |  |  |  | 
24 | O=C(N/N=C/c1cc(Cl)ccc1O)c1ccc(Br)c(Br)c1 | 267 | 16 (≈ 37 µM) | 0.06 (≈ 0.139 µM) |  | 32 (≈ 74 µM) | 533 | 1 (≈ 2.31 µM)
25 | Nc1ccc(C(=O)N/N=C/c2ccc(Br)cc2O)cc1 |  |  | 4 (≈ 12 µM) |  |  |  | 
26 | O=C(N/N=C/c1c(O)ccc2ccccc12)c1cccc(Br)c1Br |  |  | > 16 |  |  |  | 

Row | SMILES | selectivity ratio [1] | CC50 [2] [µg/mL] | MIC80 [3] [µg/mL] | MFC100 [4] [µg/mL] | CC50 [5] [µg/mL] | selectivity ratio [6] | MFC100 [7] [µg/mL]
27 | C/C(=N\NC(=O)c1ccc(Br)cc1Br)c1cc(Br)ccc1O |  |  | > 16 |  |  |  | 
28 | Cc1ccccc1C(=O)N/N=C/c1cc(C#N)ccc1O |  |  | 4 (≈ 14.3 µM) |  |  |  | 
29 | O=C(N/N=C/c1c(O)ccc2ccccc12)c1cc(Br)cc(Br)c1 | 8 | 2 (≈ 4.46 µM) | 0.25 (≈ 0.558 µM) | 0.5 (≈ 1.12 µM) | 4 (≈ 8.93 µM) | 16 | 
30 | Cc1ccc(O)c(/C=N/NC(=O)c2cc(Br)ccc2O)c1 | 64 | 16 (≈ 45.8 µM) | 0.25 (≈ 0.716 µM) | 0.5 (≈ 1.43 µM) | 16 (≈ 45.8 µM) | 64 | 
31 | O=C(N/N=C/c1ccc(Br)cc1O)c1cccc(Br)c1 | 128 | 64 (≈ 161 µM) | 0.5 (≈ 1.26 µM) |  | 8 (≈ 20.1 µM) | 16 | 0.25 (≈ 0.628 µM)
32 | O=C(N/N=C/c1cccc(Br)c1O)c1cccc(C(F)(F)F)c1 | 16 | 16 (≈ 41.3 µM) | 1 (≈ 2.58 µM) |  | 16 (≈ 41.3 µM) | 16 | 2 (≈ 5.17 µM)
33 | O=C(N/N=C/c1c(O)ccc2ccccc12)c1ccc(Br)cc1Br | 133 | 16 (≈ 35.7 µM) | 0.12 (≈ 0.268 µM) |  | 64 (≈ 143 µM) | 533 | 0.5 (≈ 1.12 µM)
34 | O=C(N/N=C/c1cc(Br)cc(Br)c1O)c1ccc(F)cc1 | 267 | 32 (≈ 76.9 µM) | 0.12 (≈ 0.288 µM) | 0.25 (≈ 0.601 µM) | 32 (≈ 76.9 µM) | 267 | 
35 | Cc1ccc(O)c(/C=N/NC(=O)c2cc(Br)cc(Br)c2)c1 | 64 | 32 (≈ 77.7 µM) | 0.5 (≈ 1.21 µM) | 1 (≈ 2.43 µM) | 16 (≈ 38.8 µM) | 32 | 
36 | O=C(N/N=C/c1cc(Br)cc(Br)c1O)c1cccc(C(=O)N/N=C/c2cc(Br)cc(Br)c2O)c1 |  |  | > 16 |  |  |  | 
37 | O=C(N/N=C/c1c(O)ccc2ccccc12)c1cc(Br)ccc1Br | 128 | 32 (≈ 71.4 µM) | 0.25 (≈ 0.558 µM) | 0.25 (≈ 0.558 µM) | 16 (≈ 35.7 µM) | 64 | 
38 | O=C(N/N=C/c1cc(Br)cc(Br)c1O)c1cccc(Br)c1Br | 64 | 32 (≈ 57.6 µM) | 0.5 (≈ 0.9 µM) |  | 16 (≈ 28.8 µM) | 32 | 2 (≈ 3.6 µM)
39 | O=C(N/N=C/c1cc(Br)ccc1O)c1cccc(OC(F)F)c1 | 66.6 | 8 (≈ 20.8 µM) | 0.12 (≈ 0.312 µM) | 1 (≈ 2.6 µM) | 64 (≈ 166 µM) | 533 | 
40 | O=C(N/N=C/c1cc(Br)cc(Br)c1O)c1cc(Br)cc(Br)c1 |  |  | > 16 |  |  |  | 
41 | O=C(N/N=C/c1cc(Cl)ccc1O)c1cccc(F)c1F | 72 | 72 (≈ 232 µM) | 1 (≈ 3.22 µM) |  | 32 (≈ 103 µM) | 32 | 0.5 (≈ 1.61 µM)
42 | C/C(=N\NC(=O)c1ccc(Br)cc1Br)c1cc(Br)cc(Br)c1O |  |  | > 16 |  |  |  | 
43 | O=C(N/N=C/c1ccc(Br)cc1O)c1cccc(Br)c1Br |  |  | > 16 |  |  |  | 
44 | O=C(N/N=C/c1cc(Br)ccc1O)c1ccc(C(F)(F)F)cc1F | 32 | 16 (≈ 39.5 µM) | 0.5 (≈ 1.23 µM) |  | 16 (≈ 39.5 µM) | 32 | 1 (≈ 2.47 µM)
45 | CC(=O)Nc1ccc(C(=O)N/N=C/c2ccc(Br)cc2O)cc1 |  |  | > 16 |  |  |  | 
46 | O=C(N/N=C/c1cc(Br)cc(Br)c1O)c1ccc(OC(F)(F)F)cc1F | 267 | 16 (≈ 32 µM) | 0.06 (≈ 0.12 µM) |  | 16 (≈ 32 µM) | 267 | 0.5 (≈ 1 µM)
47 | O=C(N/N=C/c1cc(Br)cc(Br)c1O)c1ccc(C(F)(F)F)cc1F | 533 | 64 (≈ 132 µM) | 0.12 (≈ 0.248 µM) |  | 16 (≈ 33.1 µM) | 133 | 0.5 (≈ 1.03 µM)
48 | CN(C)c1ccc(C(=O)N/N=C/c2cc(Br)ccc2O)cc1 |  |  | > 16 |  |  |  | 
49 | CN(C)c1ccc(C(=O)N/N=C/c2c(O)ccc3ccccc23)cc1 | 64 | 32 (≈ 96 µM) | 0.5 (≈ 1.5 µM) | 2 (≈ 6 µM) | 16 (≈ 48 µM) |  | 
50 | O=C(c1ccc(Br)cc1)n1ccc(-c2cc(Br)cc(Br)c2O)n1 |  |  | > 16 |  |  |  | 
51 | CN(/N=C/c1cc(Br)cc(Br)c1O)C(=O)c1ccc(Br)cc1 |  |  | > 16 |  |  |  | 
52 | O=C(N/N=C/c1cc(Cl)cc(Cl)c1O)c1cccc(Br)c1Br | 64 | 64 (≈ 137 µM) | 1 (≈ 2.14 µM) |  | 16 (≈ 34.3 µM) | 16 | 1 (≈ 2.14 µM)
